Assay results from ChEMBL document CHEMBL4270537, “Design and biological evaluation of novel triaryl pyrazoline derivatives with dioxane moiety for selective BRAFV600E inhibition” (Eur J Med Chem, 2018).

Assays:
A-375 [1] = test: Cell cycle arrest in human A375 cells assessed as accumulation at G2/M phase at 2.5 uM after 24 hrs by propidium iodide staining based flow cytometry (reference value: 5.1%); assay type: functional
A-375 [2] = test: Cell cycle arrest in human A375 cells assessed as accumulation at G2/M phase at 10 uM after 24 hrs by propidium iodide staining based flow cytometry (reference value: 5.1%); assay type: functional
A-375 [3] = test: Cell cycle arrest in human A375 cells assessed as accumulation at G2/M phase at 2 uM after 72 hrs by propidium iodide staining based flow cytometry (reference value: 5.1%); assay type: functional
A-375 [4] = test: Cell cycle arrest in human A375 cells assessed as accumulation at S phase at 10 uM after 24 hrs by propidium iodide staining based flow cytometry (reference value: 21.3%); assay type: functional
A-375 [5] = test: Induction of apoptosis in human A375 cells assessed as viable cells at 2.5 uM after 24 hrs by Annexin V-FITC/PI staining based flow cytometry (reference value: 88.7%); assay type: functional; details: A-375, 24 h, read-out: Activity
A-375 [6] = test: Induction of apoptosis in human A375 cells assessed as late apoptotic cells at 20 uM after 24 hrs by Annexin V-FITC/PI staining based flow cytometry (reference value: 4.26%); assay type: functional
A-375 [7] = test: Induction of apoptosis in human A375 cells assessed as necrotic cells at 10 uM after 24 hrs by Annexin V-FITC/PI staining based flow cytometry (reference value: 1.61%); assay type: functional
A-375 [8] = test: Cell cycle arrest in human A375 cells assessed as accumulation at G1 phase at 10 uM after 24 hrs by propidium iodide staining based flow cytometry (reference value: 73.6%); assay type: functional
A-375 [9] = test: Induction of apoptosis in human A375 cells assessed as necrotic cells at 2 uM after 24 hrs by Annexin V-FITC/PI staining based flow cytometry (reference value: 1.55%); assay type: functional
A-375 [10] = test: Induction of apoptosis in human A375 cells assessed as late apoptotic cells at 2 uM after 24 hrs by Annexin V-FITC/PI staining based flow cytometry (reference value: 3.61%); assay type: functional
How it was run: (§1)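 Apoptosis time course. A375 cells in 24-well plates (about 10⁵/well) at 2 µM for 0, 24, 48 and 72 h. Harvested by trypsin, washed in PBS, stained 15 min at room temperature in the dark with Annexin V-FITC/PI, analysed by flow cytometry.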

A-375 [11] = test: Cell cycle arrest in human A375 cells assessed as accumulation at S phase at 2.5 uM after 24 hrs by propidium iodide staining based flow cytometry (reference value: 21.3%); assay type: functional
A-375 [12] = test: Induction of apoptosis in human A375 cells assessed as viable cells at 10 uM after 24 hrs by Annexin V-FITC/PI staining based flow cytometry (reference value: 88.7%); assay type: functional; details: A-375, 24 h, read-out: Activity
A-375 [13] = test: Cell cycle arrest in human A375 cells assessed as accumulation at S phase at 2 uM after 72 hrs by propidium iodide staining based flow cytometry (reference value: 21.3%); assay type: functional
A-375 [14] = test: Cell cycle arrest in human A375 cells assessed as accumulation at G1 phase at 2 uM after 48 hrs by propidium iodide staining based flow cytometry (reference value: 73.6%); assay type: functional
A-375 [15] = test: Induction of apoptosis in human A375 cells after 24 to 72 hrs by Annexin V-FITC/PI staining based flow cytometry; assay type: functional, cell-based; how it was run: as §1
A-375 [16] = test: Induction of apoptosis in human A375 cells assessed as viable cells at 5 uM after 24 hrs by Annexin V-FITC/PI staining based flow cytometry (reference value: 88.7%); assay type: functional; details: A-375, 24 h, read-out: Activity
A-375 [17] = test: Cell cycle arrest in human A375 cells assessed as accumulation at S phase at 20 uM after 24 hrs by propidium iodide staining based flow cytometry (reference value: 21.3%); assay type: functional
A-375 [18] = test: Cell cycle arrest in human A375 cells assessed as accumulation at G2/M phase at 5 uM after 24 hrs by propidium iodide staining based flow cytometry (reference value: 5.1%); assay type: functional

COc1cccc(C2=NN(C(=S)Nc3ccccc3)C(c3ccc4c(c3)OCCO4)C2)c1 (stereo not drawn)
Activity (A-375 [1]): 8.2% | Activity (A-375 [2]): 18.1% | Activity (A-375 [3]): 36.8% | Activity (A-375 [4]): 13.8% | viability at 2.5 µM (A-375 [5]): 74.4% | Activity (A-375 [6]): 11% | Activity (A-375 [7]): 2.6% | Activity (A-375 [8]): 68.1% | Activity (A-375 [9]): 2.56% | Activity (A-375 [10]): 6.76% | Activity (A-375 [11]): 19.5% | viability at 10 µM (A-375 [12]): 41.5% | Activity (A-375 [13]): 27.6% | Activity (A-375 [14]): 58.8% | Activity (A-375 [15]): Dose-dependent effect | viability at 5 µM (A-375 [16]): 65% | Activity (A-375 [17]): 16.9% | Activity (A-375 [18]): 10.3%
